Only some compounds are listed: those with a hit (about 2.5% of all), similar ones and a draw of the others.
ABCB1 inh = blocks JC-1 efflux by human ABCB1 transporter; CCRF-Adr cells, flow cytometry; inhibition, % at 6.6 µM; hit rate 0.067% among 190,000; in the data active = inhibition above about 40%;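 note: 0% = vehicle and 100% = reference inhibitor; higher value means more JC-1 retained so stronger ABCB1 efflux block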
MEKK3 PB1 HTS = modulators (inhibitors or enhancers) of MEK5 binding to human MEKK3 PB1 domain. Q99759. bead-based flow cytometry, Alexa488-MEK5 binding to MEKK3; actives lie on both sides; 0 = blocked by unlabeled MEK5, 100 = vehicle. binding response (% of control), % at 10 µM. hit rate 1.4% among 290,000. AID 1529;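 active = binding response more than 3 SD above or below the average of its plate-row segment, actives on both sides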;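 note: Alexa488 bead fluorescence after subtracting the streptavidin-only scavenger bead signal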
Target sequence (Q99759 whole entry, looked up, the tested form may be a part): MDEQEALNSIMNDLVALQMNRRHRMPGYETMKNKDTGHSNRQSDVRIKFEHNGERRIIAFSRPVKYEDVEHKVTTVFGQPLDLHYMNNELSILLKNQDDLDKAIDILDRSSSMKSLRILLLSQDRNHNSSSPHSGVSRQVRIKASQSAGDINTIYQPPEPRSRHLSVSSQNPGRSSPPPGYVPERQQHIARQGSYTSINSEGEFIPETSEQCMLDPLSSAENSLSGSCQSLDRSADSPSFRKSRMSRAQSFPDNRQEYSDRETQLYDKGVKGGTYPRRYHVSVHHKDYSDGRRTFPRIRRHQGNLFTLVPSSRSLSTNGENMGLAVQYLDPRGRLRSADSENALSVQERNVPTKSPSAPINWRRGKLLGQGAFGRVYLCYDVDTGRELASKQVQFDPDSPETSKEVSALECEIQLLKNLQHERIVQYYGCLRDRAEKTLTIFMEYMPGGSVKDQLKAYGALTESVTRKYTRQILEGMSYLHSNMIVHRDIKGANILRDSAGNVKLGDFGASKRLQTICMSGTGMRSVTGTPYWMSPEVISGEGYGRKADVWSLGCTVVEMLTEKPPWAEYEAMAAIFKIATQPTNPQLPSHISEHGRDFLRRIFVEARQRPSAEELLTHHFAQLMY
MEKK2 WT-MEK5 = raises or lowers MEK5 binding to wildtype human MEKK2 PB1 domain | Q9Y2U5 | bead flow cytometry, Alexa488-MEK5 binding to MEKK2 WT; actives lie on both sides | binding response (% of control), % at 10 µM | hit rate 1.1% among 290,000 | AID 1531; in the data active = binding response below about 67% or above about 130%
ABCG2 block = inhibitors of human ABCG2 transporter, ABCB1 counter-screen | Q9UNQ0 | IgMXP3 cells, JC-1 efflux, flow cytometry | inhibition, % at 6.6 µM | hit rate 0.1% among 190,000;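 active = inhibition above 80%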;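 note: 0% = DMSO and 100% = nicardipine control wells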
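Assay system – ABCG2 IgMXP3 and barcoded ABCB1 CCRF-Adr cell mix · Input – 3 million cells/mL in well · Reagent – JC-1 fluorescent substrate · Compound – single test compound dose, 6.6 µM final · Timing – 10 min exposure at 25 °C with rotation, no wash · Detection – flow cytometry of retained JC-1 fluorescence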
Efflux pump mplx = antifungal efflux pump inhibition, Nile Red retention. S. cerevisiae Candida pump triplex. inhibition, % at 10 µM. hit rate 0.44% among 330,000. AID 485275;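 active = plate passing quality check with inhibition over a set limit, or well fluorescence over plate mean plus 4 SD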;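 note: Nile Red retained in pooled yeast measured as flow cytometry median fluorescence; 0% = buffer negative control and 100% = Enniatin B positive control; higher means more Nile Red kept so more efflux inhibition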
MEKK2 mut-MEK5 = signal of MEK5 binding to mutant human MEKK2 PB1 domain; hit rate 0.35% among 290,000; bead flow cytometry, Alexa488-MEK5 binding to MEKK2 mutant; AID 1530; percent response, % at 10 µM; in the data active = percent response above about 24%, passing the limit was not always enough
ABCB1 single pt = confirmation of human ABCB1 transporter inhibitors, ABCG2 counter-screen | hit rate 7% among 270 | shares compounds with ABCG2 block | inhibition, % at 6.6 µM | CCRF-Adr cells, JC-1 efflux, flow cytometry;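 active = inhibition of pump activity above 50%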;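 note: 0% = DMSO and 100% = nicardipine full pump inhibition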
ABCG2 confirm = inhibits human ABCG2 efflux, confirmed at single point; shares compounds with ABCG2 block; IgMXP3 cells, JC-1 efflux, flow cytometry; inhibition, % at 6.6 µM; hit rate 6% among 270;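 active = inhibition above 50%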;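 note: 0% = DMSO wells and 100% = nicardipine pump inhibitor wells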
IgMXP3 fluor = counter-screen for ABCG2 inhibitors: compound fluorescence in IgMXP3 cells | compound autofluorescence 488/530 nm, flow; hits give high values | fluorescence at 6.6 µM | AID 1480 | shares compounds with ABCG2 block | hit rate 30% among 270;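 active = fluorescence in ABCG2-expressing cells above the plate's control-well mean plus 3 SD, cut at about 15 in these data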;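 note: median cell fluorescence with compound minus that of DMSO-treated control cells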
CCRF autofluor = CCRF-Adr autofluorescence flag for ABCB1 confirmation; shares compounds with ABCG2 block; hit rate 30% among 270; fluorescence at 6.6 µM; CCRF-Adr cells, compound autofluorescence 488/530 nm, flow cytometry; hits give high values;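 active = fluorescence beyond the plate control mean plus 3 SD, with a fluorescence-to-maximum score over 2, cut at about 25 in these data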
An asterisk follows results filed as active; . = not tested or not shown.

SMILES	ABCB1 inh	MEKK3 PB1 HTS	MEKK2 WT-MEK5	ABCG2 block	Efflux pump mplx	MEKK2 mut-MEK5	ABCB1 single pt	ABCG2 confirm	IgMXP3 fluor	CCRF autofluor
Cn1c(/C=N/Nc2nc3ccccc3[nH]2)nc2ccccc21	0.2	108.0	104.0	-1.9	0.1	1.0	.	.	.	.
COc1ccc(C(=O)Oc2cc3c4c(c2)C(C)=CC(C)(C)N4C(=O)C3=O)cc1OC	24.4	102.0	102.0	90.6*	0.1	4.0	20.3	28.5	13.5	7.41
Cc1ccc2cc(CN(C(=O)c3ccco3)c3ccccc3C)c(=O)[nH]c2c1	1.9	104.0	100.0	6.5	0.3	14.0	.	.	.	.
COc1ccccc1CNC(=O)c1cc2sccc2n1C	2.3	99.0	102.0	96.0*	-1.3	6.0	2.6	16.1	-0.94	0.51
CC(O)CNc1nc2c(c(=O)n(C)c(=O)n2C)n1Cc1cccc(Br)c1 (stereo not drawn)	1.2	93.0	95.0	91.3*	0.1	-5.0	-37.9	34.9	11.8	114*
CCOc1ccc(NC(=O)c2cccc3c2C(=O)N(CCOC)C3)cc1	3.1	101.0	97.0	82.2*	-0.1	2.0	9.2	52.4*	7.36	11.7
OCCC#Cc1ccc(CN2CCN(Cc3ccccc3)C(CCO)C2)cc1 (stereo not drawn)	13.6	106.0	107.0	89.3*	0.0	1.0	2.8	3.9	4.26	12.8
COc1cc(OC)c2ccc(=O)oc2c1C(CCN1CCCC(C)C1)c1ccc(N(C)C)cc1 (stereo not drawn)	.	96.0	104.0	.	-0.1	2.0	.	.	.	.
CCN(CC)CCN(C)C1CCC(c2ccccc2)CC1 (stereo not drawn)	1.9	102.0	101.0	0.3	-0.3	3.0	.	.	.	.
O=c1/c(=C\c2cccnc2)sc2nc3ccccc3n12	1.6	103.0	109.0	80.9*	.	4.0	1.3	19.3	-1.34	-3.04
O=C(COC(=O)/C=C/c1ccc(Cl)cc1)NCCC1=CCCCC1	0.0	111.0	110.0	2.1	0.1	0.0	.	.	.	.
COc1ccc(C2NC(C(=O)O)Cc3c2[nH]c2ccccc32)cc1CN1CCN(c2ccc(F)cc2)CC1 (stereo not drawn)	.	93.0	120.0	.	-0.1	5.0	.	.	.	.
COc1cccc(C2C(C(=O)c3cccs3)=C(O)C(=O)N2CCN2CCOCC2)c1OC (stereo not drawn)	.	103.0	102.0	.	.	1.0	.	.	.	.
O=C(Nc1ccccc1)Nc1nc(-c2ccc(F)cc2)cs1	1.3	107.0	105.0	81.1*	0.0	1.0	-0.7	18.9	1.11	22.1
O=C1/C(=C/c2ccc(N3CCOCC3)o2)SC(=Nc2ccccc2)N1CCc1c[nH]c2ccccc12	81.2*	95.0	81.0	127.4*	0.2	14.0	2.6	0.1	76.9*	192*
Cc1nnc(SCc2cc(=O)[nH]c(=S)[nH]2)s1	0.1	100.0	96.0	0.1	0.0	1.0	.	.	.	.
c1ccc(-n2ncc3c(NCCN4CCOCC4)ncnc32)cc1	0.2	93.0	92.0	2.2	0.0	-6.0	.	.	.	.
COc1ccccc1C(=O)NCCC(=O)NNC(=O)c1ccccc1O	.	.	.	.	-0.2	.	.	.	.	.
Cc1sc2ncnc(NCC3COc4ccccc4O3)c2c1C (stereo not drawn)	0.4	99.0	99.0	82.1*	0.1	3.0	1.2	28.3	-2.09	-2.99
CN(C)c1nc(OCCNC(=O)COc2ccc(Cl)cc2Cl)nc(N(C)C)n1	61.1*	99.0	99.0	28.0	0.0	3.0	36.9	40.8	-2.29	-5.09
COc1ccc(NC(=O)CCC2CCCCC2)cc1S(=O)(=O)N1CCCCC1	2.3	104.0	102.0	80.8*	-1.2	-4.0	25.8	9.2	8.01	11.4
CC(=O)Nc1ccc(S(=O)(=O)N[C@@H](C)C(=O)OCc2cc([N+](=O)[O-])cc3c2OCOC3)cc1	.	84.0	80.0	.	-0.1	-27.0	.	.	.	.
O=C1c2ccc3c4c(ccc(c24)C(=O)N1Cc1cccnc1)C(=O)N(Cc1cccnc1)C3=O	1.9	103.0	111.0	17.7	.	7.0	.	.	.	.
CCN(CC(=O)Nc1ccc(OC)cc1)C(=O)C1CCN(C(=O)c2ccc(Cl)cc2)CC1	.	.	.	.	-0.1	.	.	.	.	.
Cc1ccc(NC(=O)NNC(=O)C2CC(c3cccnc3)=NO2)cc1 (stereo not drawn)	0.6	89.0	92.0	1.5	-0.1	-5.0	.	.	.	.
SMILES	ABCB1 inh	MEKK3 PB1 HTS	MEKK2 WT-MEK5	ABCG2 block	Efflux pump mplx	MEKK2 mut-MEK5	ABCB1 single pt	ABCG2 confirm	IgMXP3 fluor	CCRF autofluor
COc1ccc(C(=O)Cn2nnc(-c3ccccc3NC(=O)C3CC3)n2)cc1	6.2	102.0	103.0	82.3*	-0.1	2.0	-0.2	3.8	70*	8.21
CC(=O)N1CCc2cc(S(=O)(=O)NC(CC(C)C)C(=O)N3CCn4c3nc3ccccc34)ccc21 (stereo not drawn)	0.1	103.0	101.0	0.3	0.0	-2.0	.	.	.	.
Cc1ccc(NC(=O)C2CCCN(C(=O)c3ccc(Cl)cc3)C2)cc1C (stereo not drawn)	1.4	106.0	99.0	15.8	-0.2	0.0	.	.	.	.
CCOC(=O)/C(C#N)=C\c1cc(C)n(-c2ccccc2)c1C	3.8	102.0	98.0	80.8*	0.0	1.0	4.0	26.1	-1.24	-2.09
O=C1CCC(=O)N1CCC(c1ccc(F)cc1)c1ccco1 (stereo not drawn)	-0.5	104.0	100.0	1.1	-0.1	5.0	.	.	.	.
CC(C)C(NS(=O)(=O)c1ccccc1)C(=O)OCc1cc([N+](=O)[O-])cc2c1OCOC2 (stereo not drawn)	2.5	98.0	93.0	89.4*	-0.3	7.0	1.3	10.3	1.66	-0.99
COc1cc(C(=O)NC(CCSC)C(=O)OCc2cc([N+](=O)[O-])cc3c2OCOC3)cc(OC)c1OC (stereo not drawn)	58.4*	100.0	89.0	24.7	0.1	-11.0	20.5	12.9	1.91	0.01
O=C(Nc1ccc(Cl)cc1C(F)(F)F)c1ccccc1	43.5*	103.0	84.0	36.2	0.7	-6.0	0.8	9.4	0.26	-3.44
CC(C)(C)c1ccc(OCCCCCCN2CCNCC2)cc1	.	.	.	.	0.0	.	.	.	.	.
CN1CCc2c(sc3c2C(=O)NC(c2ccco2)N3)C1 (stereo not drawn)	-0.3	97.0	95.0	-0.2	0.0	-1.0	.	.	.	.
CN(CCCOc1ccccc1Br)Cc1ccccc1	56.1*	104.0	118.0	0.0	0.1	9.0	-5.5	-8.7	112*	25.5*
O=C1S/C(=C/c2ccc(N3CCOCC3)o2)C(=O)N1Cc1ccc(F)cc1	6.8	103.0	96.0	111.4*	0.3	-1.0	4.5	-10.3	196*	40.6*

High-throughput results as filed in PubChem.
